{"source": "paper PMC3425077", "about": "(Indian Journal of Pharmaceutical Sciences, 2011)", "type_in_all_cases": "in vivo", "key": {"[1]": {"system": "carrageenan induced rat paw edema", "assay": "Carrageenan induced rat paw edema method", "details": "dose mg/Kg b.w.: Std (Aspirin) 200, 4a-4d 100, 4e 200, 4f 75", "procedure,_shortened": "(§1)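 Animals given test compound or standard were compared with a control group of animals. Significance of the differences between treatment and control was assessed by Student's t test.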"}, "[2]": {"system": "ulcers", "assay": "Ulcerogenic activity, arbitrary scoring of ulcer severity", "details": "dose mg/Kg b.w.: Std (Aspirin) 200, 4a-4d 100, 4e 200, 4f 75"}, "[3]": {"system": "adrenal gland weight", "assay": "Adrenal weight change method", "details": "suppression of adrenal gland weight; dose mg/Kg b.w.: Std (Aspirin) 200, 4a-4d 100, 4e 200, 4f 75", "procedure,_shortened": "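Adrenal weight change was one of the anti-inflammatory methods. Treated groups were compared with a control group of animals by Student's t test and marked significant or non-significant.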"}, "[4]": {"system": "radiant heat induced rat tail flick", "assay": "Radiant heat induced rat tail flick method", "details": "dose mg/Kg b.w.: Std (Aspirin) 200, 4a-4d 100, 4e 200, 4f 75", "procedure,_shortened": "as §1"}}, "data": [{"smiles": "CC(=O)Oc1ccccc1C(=O)O", "note": "[Aspirin]", "values": [{"measurement": "Antiinflammatory activity Percentage inhibition Carrageenan method 1 h", "setting": "[1]; after 1 h", "value": 54.84, "unit": "%"}, {"measurement": "Antiinflammatory activity Percentage inhibition Carrageenan method 3 h", "setting": "[1]; after 3 h", "value": 55.05, "unit": "%"}, {"measurement": "Antiinflammatory activity Percentage inhibition Carrageenan method 5 h", "setting": "[1]; after 5 h", "value": 73.81, "unit": "%"}, {"measurement": "Ulcer index", "setting": "[2]", "value": 43.33}, {"measurement": "Antiinflammatory activity Percentage inhibition Adrenal weight method", "setting": "[3]", "value": 50.13, "unit": "%"}, {"measurement": "Analgesic activity percent protection Rat tail flicK method", "setting": "[4]", "value": 49.39, "unit": "%"}]}]}
